Active and inactive are the calls of the source. Unless noted, no cut-off for these calls is given here.
Experiments:
[1] = biological target: T1, Thromboxane-A synthase (Rattus norvegicus) (UniProt P49430); test: Tested for antihypertensive activity in spontaneously hypertensive rats at 100 mg/kg peroral dosage for 2 days; I is inactive; type: functional, organism-based; set-up: dose 100 mg/kg
T1 sequence (whole entry): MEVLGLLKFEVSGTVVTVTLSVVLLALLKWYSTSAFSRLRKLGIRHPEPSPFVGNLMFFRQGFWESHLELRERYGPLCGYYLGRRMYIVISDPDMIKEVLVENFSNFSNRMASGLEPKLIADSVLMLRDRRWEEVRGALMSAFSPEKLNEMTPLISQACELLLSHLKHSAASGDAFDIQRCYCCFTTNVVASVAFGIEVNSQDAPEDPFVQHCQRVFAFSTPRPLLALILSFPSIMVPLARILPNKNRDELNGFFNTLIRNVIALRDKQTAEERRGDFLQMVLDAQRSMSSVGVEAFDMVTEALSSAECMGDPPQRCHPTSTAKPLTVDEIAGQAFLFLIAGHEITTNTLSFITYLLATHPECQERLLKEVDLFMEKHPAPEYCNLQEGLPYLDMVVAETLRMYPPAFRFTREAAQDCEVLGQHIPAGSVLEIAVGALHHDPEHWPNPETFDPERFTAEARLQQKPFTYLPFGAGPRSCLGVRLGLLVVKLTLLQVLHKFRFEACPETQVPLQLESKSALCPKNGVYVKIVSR
How it was run: (§1)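 Male 16-week-old Okamoto SHR (mean arterial pressure about 170 mmHg) gavaged with compound suspended in 2% preboiled starch (50 mg/mL) at 100 mg/kg or less, with 0.9% NaCl load 25 mL/kg; identical second dose without saline 24 h later. Mean arterial pressure measured 28 h after first dose; one to three rats per compound.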

Thromboxane-A synthase = biological target: T2, Thromboxane-A synthase (Rattus norvegicus, UniProt P49430); test: Tested for inhibition of thromboxane synthetase from spontaneously hypertensive rats
T2 sequence (P49430 whole entry): T1 sequence (whole entry)
How it was run: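 Washed SHR platelets in oxygenated Krebs phosphate buffer pH 7.4 (4.5-6.0 X 10^4 platelets/µL) incubated with vehicle or drug 10 min at 37 °C; stopped with ice and citric acid. TXB2 measured by direct RIA. Percent inhibition is relative to vehicle controls after background subtraction. IC50 is read from a plot of inhibition vs log concentration.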

Oryctolagus cuniculus [2] = test: Tested for inhibition of thromboxane formation in rabbit platelets at 1.0 hr by administration of 0.3 mg/kg intravenous bolus dose; type: functional
How it was run: (§2)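 Rabbits given compound in 0.9% sterile saline IV, as a bolus or by infusion pump. Blood drawn 5 min predose and at 0.5, 1, 2 and 3 h, then clotted 2 h at 37 °C and held 2 h on ice. Serum mixed with indomethacin, stored at -20 °C, and diluted in pH 7.4 phosphate buffer. TXB2 measured by direct RIA.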

Oryctolagus cuniculus [3] = test: Tested for inhibition of thromboxane formation in rabbit platelets at 1.0 hr by administration of 0.1 mg/kg intravenous bolus dose; type: functional; how it was run: as §2
Homo sapiens = species: Homo sapiens; test: Tested for inhibition of thromboxane formation in human platelets; type: functional
How it was run: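 Platelets from four healthy human volunteers were isolated with a small amount of prostaglandin E1 to prevent aggregation, then treated with compound, standard or vehicle. TXB2 measured by direct RIA. IC50 is read graphically from percent inhibition vs log concentration curves.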

Oryctolagus cuniculus [4] = test: Tested for inhibition of thromboxane formation in rabbit platelets at 3 hr by administration of 0.1 mg/kg intravenous bolus dose; type: functional; how it was run: as §2
Oryctolagus cuniculus [5] = test: Tested for inhibition of thromboxane formation in rabbit platelets at 2 hr by administration of 0.1 mg/kg intravenous bolus dose; type: functional; how it was run: as §2
Oryctolagus cuniculus [6] = test: Tested for inhibition of thromboxane formation in rabbit platelets at 0.5 hr by administration of 0.3 mg/kg intravenous bolus dose; type: functional; how it was run: as §2
Oryctolagus cuniculus [7] = test: Tested for inhibition of thromboxane formation in rabbit platelets at 0.5 hr by administration of 0.1 mg/kg intravenous bolus dose; type: functional; how it was run: as §2
Oryctolagus cuniculus [8] = test: Tested for inhibition of thromboxane formation in rabbit platelets at 3 hr by administration of 0.3 mg/kg intravenous bolus dose; type: functional; how it was run: as §2
Oryctolagus cuniculus [9] = test: Tested for inhibition of thromboxane formation in rabbit platelets at 1.0 hr by administration of 0.5 mg/kg/h perfused dose; type: functional; how it was run: as §2
Oryctolagus cuniculus [10] = test: Tested for inhibition of thromboxane formation in rabbit platelets at 2 hr by administration of 0.3 mg/kg intravenous bolus dose; type: functional; how it was run: as §2
Oryctolagus cuniculus [11] = test: Tested for inhibition of thromboxane formation in rabbit platelets at 0.5 hr by administration of 0.5 mg/kg/h perfused dose; type: functional; how it was run: as §2
Oryctolagus cuniculus [12] = test: Tested for inhibition of thromboxane formation in rabbit platelets at 3 hr by administration of 10 mg/kg intravenous bolus dose; type: functional; how it was run: as §2
Oryctolagus cuniculus [13] = test: Tested for inhibition of thromboxane formation in rabbit platelets at 1.0 hr by administration of 10 mg/kg intravenous bolus dose; type: functional; how it was run: as §2
[14] = biological target: T1, Thromboxane-A synthase (Rattus norvegicus); test: Tested for antihypertensive activity in spontaneously hypertensive rats at 100 mg/kg peroral dosage for 2 days; A means active; type: functional, organism-based; set-up: dose 100 mg/kg; how it was run: as §1

| Structure (SMILES) | Activity [1] | IC50 (Thromboxane-A synthase) [nM] | Activity [14] | also measured |
| --- | --- | --- | --- | --- |
| CC(Cn1ccnc1)Cn1c(=O)[nH]c2cc(Cl)ccc2c1=O (stereo not given) |  |  |  | inhibition in vivo at 0.3 mg/kg (Oryctolagus cuniculus [2]): 82.8%; inhibition in vivo at 0.1 mg/kg (Oryctolagus cuniculus [3]): 62.8%; IC50 (Homo sapiens): 21.2 nM; inhibition in vivo at 0.1 mg/kg (Oryctolagus cuniculus [4]): 46.2%; inhibition in vivo at 0.1 mg/kg (Oryctolagus cuniculus [5]): 39.5%; inhibition in vivo at 0.3 mg/kg (Oryctolagus cuniculus [6]): 88.9%; inhibition in vivo at 0.1 mg/kg (Oryctolagus cuniculus [7]): 73.6%; inhibition in vivo at 0.3 mg/kg (Oryctolagus cuniculus [8]): 53.1%; inhibition in vivo at 0.5 mg/kg (Oryctolagus cuniculus [9]): 98.1%; inhibition in vivo at 0.3 mg/kg (Oryctolagus cuniculus [10]): 60.8%; inhibition in vivo at 0.5 mg/kg/h (Oryctolagus cuniculus [11]): 95.9% |
| Cc1ccc(N)c(C(=O)NCCCCn2ccnc2)c1 | inactive | 340 |  |  |
| CC(CNC(=O)c1ccccc1N)Cn1ccnc1 (stereo not given) | inactive | 2500 |  |  |
| O=C(O)c1ccc(OCCn2ccnc2)cc1 [DAZOXIBEN] | inactive |  |  | inhibition in vivo at 0.3 mg/kg (Oryctolagus cuniculus [2]): 30.1%; inhibition in vivo at 10 mg/kg (Oryctolagus cuniculus [12]): 74.5%; IC50 (Homo sapiens): 5030 nM; inhibition in vivo at 10 mg/kg (Oryctolagus cuniculus [13]): 94.7%; inhibition in vivo at 0.3 mg/kg (Oryctolagus cuniculus [6]): 45.9%; inhibition in vivo at 0.3 mg/kg (Oryctolagus cuniculus [8]): 22.8%; inhibition in vivo at 0.3 mg/kg (Oryctolagus cuniculus [10]): 13.6% |
| Nc1ccc(Cl)cc1C(=O)NCCCCn1ccnc1 | inactive |  |  |  |
| Cc1ccc(N)c(C(=O)NCC(C)Cn2ccnc2)c1 (stereo not given) | inactive | 1300 |  |  |
| CC(Cn1ccnc1)Cn1cnc2ccc(Cl)cc2c1=O (stereo not given) | inactive | 90 |  |  |
| CC(CCn1c(=O)[nH]c2cc(Cl)ccc2c1=O)n1ccnc1 (stereo not given) | inactive |  |  |  |
| O=c1[nH]c2ccc(Cl)cc2c(=O)n1CCCCCCCCCCn1ccnc1 | inactive | 7 |  |  |
| CC(CCn1c(=O)[nH]c2ccc(Cl)cc2c1=O)n1ccnc1 (stereo not given) |  | 150 | Active |  |
| O=c1[nH]c2ccc(Cl)cc2c(=O)n1CCCCCCn1ccnc1 |  | 4 | Active |  |
| CC(Cn1ccnc1)Cn1c(=O)[nH]c2ccc(Cl)cc2c1=O (stereo not given) | inactive |  |  |  |
| Cc1ccc2[nH]c(=O)n(CC(C)Cn3ccnc3)c(=O)c2c1 (stereo not given) | inactive | 3 |  |  |
| CC(Cn1ccnc1)Cn1c(=O)[nH]c2c(C(F)(F)F)cccc2c1=O (stereo not given) |  | 400 | Active |  |
| CC(CCn1c(=O)[nH]c2c(Cl)cccc2c1=O)n1ccnc1 (stereo not given) |  | 1000 | Active |  |
| CC(Cn1ccnc1)Cn1c(=O)[nH]c2c(Cl)cccc2c1=O (stereo not given) | inactive | 10 |  |  |
| O=c1[nH]c2ccc(Cl)cc2c(=O)n1CCCCCCCCn1ccnc1 | inactive |  |  |  |
| Nc1cc(Cl)ccc1C(=O)NCCCCCn1ccnc1 | inactive |  |  |  |
| CC(CNC(=O)c1cc(Br)ccc1N)Cn1ccnc1 (stereo not given) | inactive | 290 |  |  |
| Cc1ccc(N)c(C(=O)NCCC(C)n2ccnc2)c1 (stereo not given) |  | 170 | Active |  |
| Nc1c(Cl)cccc1C(=O)NCCCCCn1ccnc1 | inactive |  |  |  |
| CC(CCNC(=O)c1cc(Cl)ccc1N)n1ccnc1 (stereo not given) |  | 500 | Active |  |
| Nc1ccc(Cl)cc1C(=O)NCCCCCCCn1ccnc1 | inactive |  |  |  |
| O=c1[nH]c2cc(Cl)ccc2c(=O)n1CCCCCCn1ccnc1 |  | 200 | Active |  |
| O=c1[nH]c2ccc(Cl)cc2c(=O)n1CCCCCn1ccnc1 |  | 12 | Active |  |

Second part, led by results:

| Activity [1] | IC50 (Thromboxane-A synthase) [nM] | Activity [14] | Structure (SMILES) | also measured |
| --- | --- | --- | --- | --- |
| inactive | 900 |  | CC(Cn1ccnc1)Cn1nnc2ccc(Cl)cc2c1=O (stereo not given) |  |
| inactive | 600 |  | O=c1[nH]c2ccccc2c(=O)n1CCCn1ccnc1 |  |
| inactive | 180 |  | O=c1[nH]c2cc(Cl)ccc2c(=O)n1CCCn1ccnc1 |  |
| inactive |  |  | O=c1c2ccccc2ncn1CCCn1ccnc1 |  |
| inactive | 1700 |  | CC(Cn1ccnc1)Cn1nnc2ccc(Br)cc2c1=O (stereo not given) |  |
| inactive | 20 |  | Cc1ccc2[nH]c(=O)n(CCCn3ccnc3)c(=O)c2c1 |  |
| inactive |  |  | Nc1ccccc1C(=O)NCCCn1ccnc1 |  |
| inactive |  |  | O=c1c2cc(Cl)ccc2ncn1CCCCCn1ccnc1 |  |
| inactive |  |  | O=c1[nH]c2ccc(Cl)cc2c(=O)n1CCCn1ccnc1 |  |
|  | 30 | Active | O=c1[nH]c2c(Cl)cccc2c(=O)n1CCCCn1ccnc1 |  |
|  | 1500 | Active | O=c1c2ccccc2nnn1CCCn1ccnc1 |  |
|  | 40 | Active | O=c1[nH]c2c(Cl)cccc2c(=O)n1CCCCCn1ccnc1 |  |
|  | 50 | Active | Cc1ccc2[nH]c(=O)n(CCCCn3ccnc3)c(=O)c2c1 |  |
| inactive |  |  | Nc1ccccc1C(=O)NCCCCn1ccnc1 |  |
| inactive |  |  | O=c1c2ccc(Cl)cc2ncn1CCCCn1ccnc1 |  |
|  | 9 | Active | O=c1[nH]c2cc(Cl)ccc2c(=O)n1CCCCn1ccnc1 |  |
|  | 700 | Active | CC(CCn1c(=O)[nH]c2ccccc2c1=O)n1ccnc1 (stereo not given) |  |
| inactive |  |  | O=c1c2ccccc2nnn1CCCCCn1ccnc1 |  |
|  | 50 | Active | O=c1c2ccccc2nnn1CCCCCCn1ccnc1 |  |
|  | 50 | Active | O=c1[nH]c2c(C(F)(F)F)cccc2c(=O)n1CCCCn1ccnc1 |  |
|  | 350 | Active | Cc1ccc2ncn(CCCCn3ccnc3)c(=O)c2c1 |  |
|  | 30 | Active | CC(Cn1ccnc1)Cn1c(=O)[nH]c2ccccc2c1=O (stereo not given) |  |
| inactive | 100 |  | O=c1[nH]c2ccc(Br)cc2c(=O)n1CCCn1ccnc1 |  |
|  | 500 | Active | O=c1c2cc(Cl)ccc2ncn1CCCCn1ccnc1 |  |
| inactive |  |  | O=c1c2cc(Cl)ccc2nnn1CCCn1ccnc1 |  |

Reference: ChEMBL document CHEMBL1123918, “Thromboxane synthetase inhibitors and antihypertensive agents. 4. N-[(1H-imidazol-1-yl)alkyl] derivatives of quinazoline-2,4(1H,3H)-diones, quinazolin-4(3H)-ones, and 1,2,3-benzotriazin-4(3H)-ones” (J Med Chem, 1987)
